The results in this text go back to ChEMBL document CHEMBL3875170, “2-Methyl-4/5-nitroimidazole derivatives potentiated against sexually transmitted Trichomonas: Design, synthesis, biology and 3D-QSAR study” (Eur J Med Chem, 2016).

The term IC50 denotes the concentration that gives 50% inhibition. A lower IC50 goes with higher potency. The term MIC denotes the least concentration at which growth counts as inhibited. What is called Tmax is the time from dosing to the highest level. Usually Cmax stands for the peak of the concentration-time curve. What is called half-life is the time needed for the level to fall by half in the phase considered. Higher therefore signals slow decline.

Data set [1] deals with Trichomonas vaginalis. The data set is described as follows: Potency index, ratio of metronidazole MIC to compound MIC for metronidazole resistant Trichomonas vaginalis ATCC 50143. Format: functional.
Data set [2] concerns Trichomonas vaginalis. The data set is described as follows: Potency index, ratio of metronidazole MIC to compound MIC for metronidazole sensitive Trichomonas vaginalis ATCC 33592. Format: functional.
The nature of data set [3]: Cytotoxicity against human HeLa cells after 24 hrs by MTT assay. Format: toxicity, cell-based. In short, it runs like this:
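HeLa cells seeded at 2 × 10⁴ per well in DMEM with 10% FCS, in triplicate, and held 24 h at 37 °C in 5% CO₂. Exposed to compound dilutions for 24 h; controls received 0.05% DMSO. MTT in PBS pH 7.4 added, formazan dissolved in DMSO, OD540 read. IC50 taken as the concentration killing 50% of cells.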

A short description of data set [4]: Selectivity index, ratio of IC50 for human HeLa cells to MIC for metronidazole resistant Trichomonas vaginalis ATCC 50143. Format: toxicity, cell-based. Conditions: read-out: Selectivity Index. Summed up:
(§1)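 SI is HeLa IC50 divided by parasite MIC. HeLa cells seeded at 2 × 10⁴/well in triplicate in DMEM with 10% FCS, 24 h at 37 °C in 5% CO2. Medium then replaced with compound dilutions (0.05% DMSO controls) for 24 h. Viability by MTT read at OD540; IC50 is the concentration killing 50% of cells. MIC from 48 h trypan blue parasite killing in TYM.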

Data set [5] concerns Trichomonas vaginalis. Nature of the data set: Antiparasitic activity against metronidazole resistant Trichomonas vaginalis ATCC 50143 after 48 hrs by trypan blue exclusion assay. Format: functional. Conditions: ATCC 50143, 48 h. In short, it runs like this: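 T. vaginalis trophozoites ([…]), log phase, grown in TYM with 10% FCS, vitamin mix and penicillin/streptomycin at 37 °C. Test agents from DMSO stocks serially diluted in TYM; DMSO/TYM vehicle controls. Anaerobic incubation at 37 °C with microscopic viability checks from 3 to 48 h by trypan blue exclusion. MIC is the lowest concentration killing all cells by 48 h. Repeated three times.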

Data set [6] relates to Trichomonas vaginalis. The data set is described as follows: Antiparasitic activity against metronidazole sensitive Trichomonas vaginalis ATCC 33592 after 48 hrs by trypan blue exclusion assay. Format: functional. Conditions: ATCC 33592, 48 h.
Data set [7] in a line: Selectivity index, ratio of IC50 for human HeLa cells to MIC for metronidazole sensitive Trichomonas vaginalis ATCC 33592. Format: toxicity, cell-based. The conditions noted are these: read-out: Selectivity Index. In short, it runs like this:
as §1

Data set [8] is described as follows: Tmax in Sprague Dawley rat at 50 mg/kg, po. Format: ADME, organism-based. The conditions noted are these: in vivo. In short, it runs like this:
(§2)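 Overnight-fasted (12–16 h) rats, n = 4 per time point, given a single oral dose of 50 mg/kg as a 12.5 mg/mL suspension in 1% w/v gum acacia and water. Blood sampled at set times up to 24 h; serum stored at −80 °C. Analysis by LC-MS/MS in positive-ion MRM mode with phenacetin as internal standard; parameters derived by non-compartmental analysis. Values are means of four rats.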

In data set [9] the test system is Trichomonas vaginalis. Nature of the data set: Antiparasitic activity against Trichomonas vaginalis in po dosed mouse assessed as size of abscess at 50 mg/kg, po administered daily for 7 days measured 7 days post last dose (reference value: 113 mm'2). Format: functional. Summed up: (§3)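 Six-week-old mice inoculated subcutaneously in the left hind flank with 50 µL of 2 × 10⁶ saline-washed trophozoites/mL grown in TYM. Abscess confirmed by palpation at day 7 and by fine-needle biopsy. Oral dosing in gum acacia at 50 or 100 mg/kg daily; controls received vehicle. Abscess size measured longitudinally each day and area calculated; n = 3 per group.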

Data set [10] is described as follows: AUClast in Sprague Dawley rat at 50 mg/kg, po. Format: ADME, organism-based. Details: dose 50 mg/kg, route oral, time 0 - last. Conditions: in vivo. Summed up: as §2
Data set [11] is described as follows: Cmax in Sprague Dawley rat at 50 mg/kg, po. Format: ADME, organism-based. Details: dose 50 mg/kg, route oral. The conditions noted are these: in vivo. In short, it runs like this: as §2
The nature of data set [12]: Half life in Sprague Dawley rat at 50 mg/kg, po. Format: ADME, organism-based. Conditions: in vivo. In short, it runs like this: as §2
Data set [13] concerns Trichomonas vaginalis. Nature of the data set: Antiparasitic activity against Trichomonas vaginalis in po dosed mouse assessed as size of abscess at 100 mg/kg, po administered daily for 5 days measured 5 days post last dose (reference value: 120 mm'2). Format: functional. In short, it runs like this: as §3
Data set [14] can be described thus: Clearance in Sprague Dawley rat at 50 mg/kg, po. Format: ADME, organism-based. The conditions noted are these: in vivo. In short, it runs like this:
as §2

In data set [15] the test system is Trichomonas vaginalis. The data set is described as follows: Antiparasitic activity against Trichomonas vaginalis in po dosed mouse assessed as size of abscess at 50 mg/kg, po administered daily for 5 days measured 5 days post last dose (reference value: 120 mm'2). Format: functional. In short, it runs like this:
as §3

Data set [16] concerns Trichomonas vaginalis. The data set is described as follows: Antiparasitic activity against Trichomonas vaginalis in po dosed mouse assessed as size of abscess at 100 mg/kg, po administered daily for 7 days measured 7 days post last dose (reference value: 113 mm'2). Format: functional. Summed up:
as §3

For data set [17], the system named is Trichomonas vaginalis. Nature of the data set: Antiparasitic activity against Trichomonas vaginalis assessed as decrease in parasite free thiol levels at MIC after 24 hrs by fluorometric thiol detector-based fluorescence microscopic method. Format: functional. In short, it runs like this: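 Cells pelleted (700 × g, 10 min, 4 °C), washed 2–3 times in PBS, then stained 5 min in the dark with fluorometric thiol detector (pre-diluted 100×). Imaged by epifluorescence microscopy, UV-1A filter, with equal exposure times for all samples.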

Data set [18] in a line: Volume of distribution at steady state in Sprague Dawley rat at 50 mg/kg, po. Format: ADME, organism-based. The conditions noted are these: in vivo. In short, it runs like this:
as §2

≈ marks a conversion by molar mass, not a printed value. Calls of active or inactive are those of the source.

`Cc1ncc([N+](=O)[O-])n1CC(O)CSC(=S)N1CCC(Cc2ccccc2)CC1` (racemic): the Ratio in data set [1] is 2.5 - 12.6; in [2], “<=2.4”. Moreover, in [3], the midpoint of inhibition, the IC50 at 24 h, lay at 1320 µM. The selectivity ratio in data set [4] came to 45; in data set [7] it was 91. Also, the figures for the MIC in data set [5] and in data set [6] were 28.8 µM (≈ 12.5 µg/mL) and 14.4 µM (≈ 6.26 µg/mL), respectively.
As for `Cc1ncc([N+](=O)[O-])n1CC(O)CSC(=S)N1CCN(c2cccc(Cl)c2Cl)CC1` (racemic), the Ratio entry is reported as “<=12.7” in [1] and “<=2.4” in data set [2]. The same compound had an IC50 at 24 h in [3] of 1000 µM. In addition, the selectivity ratio was found to be 7 in data set [4] and 62 in data set [7]. The MIC in data set [5] was found to be 128 µM (≈ 62.7 µg/mL); in [6] it was 16 µM (≈ 7.83 µg/mL).
As for `CCOC(=O)N1CCN(C(=S)SCC(O)Cn2c([N+](=O)[O-])cnc2C)CC1` (racemic), the Ratio entry in data set [1] is “<=12.7”; in data set [2], “<=2.4”. The compound also yielded a half-inhibitory concentration (IC50) at 24 h in data set [3] of 1610 µM. For the same compound, the selectivity ratio was determined as 26 in data set [4] and 107 in data set [7]. For the same compound, the MIC worked out at 60 µM (≈ 25 µg/mL) in data set [5] and 15 µM (≈ 6.25 µg/mL) in [6].
Turning to `Cc1ncc([N+](=O)[O-])n1CC(O)CSC(=S)N1CCN(c2ccccc2)CC1` (racemic), the Ratio entry is given as “<=12.7” in data set [1] and 2.4 in data set [2]. Moreover, the Tmax in data set [8] was 4 h. The Activity in data set [9] is on record as 1.55 mm2; in [13] it was 1 - 5 mm2; in [15], 1 - 5 mm2; in data set [16], 0.785 mm2. In data set [10], the AUClast was 149.1 ng·h/mL. In data set [3], this compound gave an IC50 at 24 h greater than 5000 µM. Also, the selectivity ratio is greater than 135 in [4] and greater than 584 in data set [7]. This compound came in with a Cmax in [11] of 35.2 ng/mL. Besides, in data set [12], the half-life was 5 h. In data set [14], this compound came in with a CL of 272 mL/min/kg. Also, the MIC came to 37.1 µM (≈ 15.6 µg/mL) in data set [5] and 8.55 µM (≈ 3.6 µg/mL) in [6]. The outcome in [17] was Active. In addition, in [18], the Vdss stood at 80.6 L/kg.
Turning to `Cc1ncc([N+](=O)[O-])n1CCO` [METRONIDAZOLE], the Activity is given as 1.57 mm2 in data set [9] and 1 - 5 mm2 in data set [15]. The compound further had an IC50 at 24 h in data set [3] greater than 5000 µM. The selectivity ratio in [4] was greater than 13; in data set [7], greater than 238. The MIC is 365 µM (≈ 62.6 µg/mL) in data set [5] and 21.1 µM (≈ 3.6 µg/mL) in [6].
Take `Cc1ncc([N+](=O)[O-])n1CC(O)CSC(=S)N1CCN(c2cccc(Cl)c2)CC1` (racemic): the Ratio result in data set [1] was “<=12.7”; in data set [2] it was “<=2.4”. Half-maximal inhibition in data set [3] (IC50 at 24 h) required 1080 µM. Moreover, the selectivity ratio in data set [4] came to 15; in data set [7], 62. For the same compound, the MIC worked out at 68.7 µM (≈ 31.3 µg/mL) in data set [5] and 17.2 µM (≈ 7.82 µg/mL) in data set [6].
